As a reminder, the GI50 is the concentration at which growth is held to half of that of the control.

A value given as a limit tells only on which side of the number the result lay.

GI50, RatioGI50 and selectivity ratio data for 11 molecules are collected here from ChEMBL document CHEMBL4316659, “Selective Antiproliferative Withanolides from Species in the Genera Eriolarynx and Deprea” (J Nat Prod, 2019).

One data set deals with A549. Kind of data set: Antiproliferative activity against human A549 cells incubated for 48 hrs by SRB assay. The class given is functional. The following applies: A549, 48 h. An outline of the steps: (§1)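 Cells kept in RPMI 1640 with 5% FBS and 2 mM L-glutamine at 37 °C under 5% CO2. Seeded at 2500 (A549, HBL-100, HeLa, SW1573) or 5000 (T-47D, WiDr, BJ-hTERT) cells/well and left 24 h. Compounds added as serial dilutions (0.01−100 μM) for 48 h. SRB staining read at 530 and 620 nm. GI50 calculated by NCI formulas. Mean of at least two independent experiments ± SD.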
On the technique in general: The SRB assay estimates cell density from bound dye.

The test system of another data set is HBL-100. Briefly: Antiproliferative activity against human HBL100 cells incubated for 48 hrs by SRB assay. The class given is functional. The settings on record: HBL-100, 48 h. An outline of the steps: as §1
A further data set concerns HeLa. Kind of data set: Antiproliferative activity against human HeLa cells incubated for 48 hrs by SRB assay. The class given is functional. Summed up:
as §1

Data set [1] relates to SW1573. Briefly: Antiproliferative activity against human SW1573 cells incubated for 48 hrs by SRB assay. The class given is functional. The settings on record: SW1573, 48 h. Summed up: as §1
The next data set has as its system T47D. Kind of data set: Antiproliferative activity against human T47D cells incubated for 48 hrs by SRB assay. The class given is functional. An outline of the steps: as §1
The subject of a further data set is WiDr. Kind of data set: Antiproliferative activity against human WiDr cells incubated for 48 hrs by SRB assay. The class given is functional. An outline of the steps:
as §1

The nature of data set [2]: Antiproliferative activity against human hTERT-BJ cells incubated for 48 hrs by SRB assay. The class given is cell-based. Summed up: as §1
Data set [3] deals with SW1573. Kind of data set: Antiproliferative activity against human SW1573 cells incubated for 48 hrs in absence of P-gp and CYP3A4/5 inhibitor verapamil by SRB assay. The settings on record: SW1573, 48 h. The class given is functional. Summed up: (§2)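 Wild-type SW1573 (2500 cells/well) and P-gp-overexpressing SW1573/Pgp (5000 cells/well) in RPMI 1640 with 5% FBS. Seeded 24 h, then exposed 48 h to serial dilutions (0.01−100 μM) with or without 10 μM verapamil (final) in the medium. Paclitaxel and vinblastine were reference drugs. SRB read at 530/620 nm. GI50 by NCI formulas, mean of at least two independent experiments ± SD.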

In data set [4] the test system is SW1573. Kind of data set: Antiproliferative activity against human SW1573 cells over-expressing P-gp incubated for 48 hrs in absence of P-gp and CYP3A4/5 inhibitor verapamil by SRB assay. The class given is functional. The following applies: SW1573, 48 h. Summed up: as §2
Data set [5] has as its system SW1573. Kind of data set: Resistance factor, ratio of GI50 for Antiproliferative activity against human SW1573 cells over-expressing P-gp incubated for 48 hrs in absence of P-gp and CYP3A4/5 inhibitor verapamil by SRB assay to GI50 for antiproliferative activity against human SW1573 cells incubated for 48 hrs in absence of P-gp and CYP3A4/5 inhibitor verapamil by SRB assay. The class given is functional. Summed up:
(§3)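 Resistance factor is GI50 in SW1573/Pgp divided by GI50 in wild-type SW1573. Both come from 48 h SRB assays, run with 10 μM verapamil (final) or without it.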

Data set [6] has as its system SW1573. Kind of data set: Antiproliferative activity against human SW1573 cells incubated for 48 hrs in presence of P-gp and CYP3A4/5 inhibitor verapamil by SRB assay. The class given is functional. The following applies: SW1573, 48 h. An outline of the steps: as §2
Data set [7] relates to SW1573. Kind of data set: Antiproliferative activity against human SW1573 cells over-expressing P-gp incubated for 48 hrs in presence of P-gp and CYP3A4/5 inhibitor verapamil by SRB assay. The class given is functional. The settings on record: SW1573, 48 h. An outline of the steps:
as §2

Data set [8] relates to SW1573. Briefly: Resistance factor, ratio of GI50 for Antiproliferative activity against human SW1573 cells over-expressing P-gp incubated for 48 hrs in presence of P-gp and CYP3A4/5 inhibitor verapamil by SRB assay to GI50 for antiproliferative activity against human SW1573 cells incubated for 48 hrs in presence of P-gp and CYP3A4/5 inhibitor verapamil by SRB assay. The class given is functional. Summed up: as §3

Data set [9] can be described thus: Ratio of GI50 for antiproliferative activity against human hTERT-BJ cells incubated for 48 hrs by SRB assay to GI50 for antiproliferative activity against human A549 cells incubated for 48 hrs by SRB assay. An outline of the steps: (§4)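 Selectivity is GI50 in the nontumor BJ-hTERT fibroblasts divided by GI50 in each tumor line. All values come from the same 48 h SRB assay, with 0.01−100 μM serial dilutions.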

Data set [10] in a line: Ratio of GI50 for antiproliferative activity against human hTERT-BJ cells incubated for 48 hrs by SRB assay to GI50 for antiproliferative activity against human HBL100 cells incubated for 48 hrs by SRB assay. An outline of the steps:
as §4

Data set [11] is described as follows: Ratio of GI50 for antiproliferative activity against human hTERT-BJ cells incubated for 48 hrs by SRB assay to GI50 for antiproliferative activity against human HeLa cells incubated for 48 hrs by SRB assay. The class given is toxicity, cell-based. The settings on record: hTERT-BJ cells versus HeLa cells, read-out: RatioGI50. Summed up:
as §4

A short description of data set [12]: Ratio of GI50 for antiproliferative activity against human hTERT-BJ cells incubated for 48 hrs by SRB assay to GI50 for antiproliferative activity against human SW1573 cells incubated for 48 hrs by SRB assay. The class given is toxicity, cell-based. The settings on record: hTERT-BJ cells versus SW1573 cells, read-out: RatioGI50. An outline of the steps:
as §4

The nature of data set [13]: Ratio of GI50 for antiproliferative activity against human hTERT-BJ cells incubated for 48 hrs by SRB assay to GI50 for antiproliferative activity against human T47D cells incubated for 48 hrs by SRB assay. The class given is toxicity, cell-based. The settings on record: hTERT-BJ cells versus T47D cells, read-out: RatioGI50. Summed up:
as §4

The nature of data set [14]: Ratio of GI50 for antiproliferative activity against human hTERT-BJ cells incubated for 48 hrs by SRB assay to GI50 for antiproliferative activity against human WiDr cells incubated for 48 hrs by SRB assay. The class given is toxicity, cell-based. The following applies: hTERT-BJ cells versus WiDr cells, read-out: RatioGI50. An outline of the steps: as §4

As to `C[C@]12C(=O)C=CC=C1[C@H](O)[C@H]1O[C@]3([C@@H]4C[C@]5(C)C(=O)O[C@H]4C[C@@]5(C)O)CC[C@@]4(O3)[C@H]1[C@@H]2CC[C@]4(C)O`, the GI50 in the data set on A549 is over 10 µM; with HBL-100, over 10 µM; in the data set on HeLa, 3.3 µM; in the data set with SW1573 [1], 4.4 µM; with T47D, 6.4 µM; in the data set on WiDr it was over 10 µM. Moreover, the GI50 with SW1573 [3] came to 4.1 µM; in the data set on SW1573 [4], 4.5 µM; with SW1573 [6], 5.5 µM; in the data set with SW1573 [7] it was 2.7 µM. The same molecule came in with a GI50 at 48 h in data set [2] of 5.3 µM. Also, the results for the RatioGI50 in the data set on SW1573 [5] and in the data set on SW1573 [8] were 1.1 and 0.5, respectively.
As to `C[C@]12C(=O)C=CCC1=C[C@H]1O[C@]3([C@@H]4C[C@]5(C)C(=O)O[C@H]4C[C@@]5(C)O)CC[C@@]4(O3)[C@H]1[C@@H]2CC[C@]4(C)O`, the concentration for 50% growth inhibition (GI50) in the data set on A549, in the data set on HBL-100, with HeLa, in the data set on SW1573 [1], in the data set with T47D and in the data set with WiDr was over 10 µM each time. The molecule further returned a GI50 at 48 h in [2] of over 10 µM. Besides, the RatioGI50 in data set [9] and in [10] was 2 - 10 throughout. Further, the selectivity ratio at 48 h in data set [11], in [12], in [13] and in data set [14] was 2 to 10 in each case.
On to `C[C@]1(O)CC[C@H]2[C@H]3[C@H](O[C@]4([C@@H]5C[C@]6(C)C(=O)O[C@H]5C[C@@]6(C)O)CC[C@@]31O4)[C@@H](O)[C@]13O[C@H]1C=CC(=O)[C@]23C`, for which the GI50 in the data set with A549, in the data set on HBL-100, in the data set with HeLa, with SW1573 [1], in the data set on T47D and with WiDr was over 10 µM throughout. The selectivity ratio at 48 h in data set [11], in data set [12], in [13] and in data set [14] was 2 to 10 each time.
`CC1=C(C)C(=O)O[C@@H]([C@]2(C)OC(O)[C@@]34CC[C@H]5[C@@H](CC=C6CC=CC(=O)[C@@]65C)[C@](O)(CC[C@H]23)O4)C1` (stereo partly drawn): the GI50 in the data set on A549 was over 10 µM; in the data set on HBL-100, over 10 µM; with HeLa, over 100 µM; with SW1573 [1], over 10 µM; in the data set on T47D it was over 10 µM; in the data set on WiDr, over 10 µM. Besides, the selectivity ratio at 48 h in [11], in data set [12], in data set [13] and in [14] was 2 to 10 each time.
Take `CC1=C(C)C(=O)O[C@@H]([C@]2(C)OC(O)[C@]34CC[C@H]5[C@@H]([C@H](O)C=C6CC=CC(=O)[C@@]65C)[C@@H]3CC[C@H]24)C1` (stereo partly drawn): the GI50 with A549, in the data set on HBL-100, in the data set with HeLa, in the data set on SW1573 [1], in the data set on T47D and in the data set with WiDr was over 10 µM each time. Moreover, the selectivity ratio at 48 h in [11], in data set [12], in data set [13] and in data set [14] was 2 to 10 throughout.
As to `CC1=C(C)C(=O)O[C@@H]([C@](C)(O)[C@H]2CC[C@H]3[C@@H]4[C@@H](O)C=C5[C@@H](O)C=CC(=O)[C@]5(C)[C@H]4CC[C@]23CO)C1`, the GI50 with A549, in the data set on HBL-100, with HeLa, in the data set on SW1573 [1], in the data set with T47D and with WiDr was over 10 µM in each case. Besides, the selectivity ratio at 48 h in [11], in data set [12], in data set [13] and in [14] was 2 to 10 each time.
Consider `CC1=C(CO)C(=O)O[C@@H]([C@]2(C)OC(O)[C@@]34CC[C@H]5[C@@H](CC=C6CC=CC(=O)[C@@]65C)[C@](O)(CC[C@H]23)O4)C1` (stereo partly drawn), for which the 50% growth inhibitory concentration (GI50) in the data set with A549, in the data set with HBL-100, with HeLa, in the data set on SW1573 [1], in the data set with T47D and in the data set with WiDr was over 10 µM in each case. The selectivity ratio at 48 h in [11], in data set [12], in data set [13] and in data set [14] was 2 to 10 throughout.
Take `C[C@]12C(=O)CC=CC1=C[C@H]1O[C@]3([C@@H]4C[C@]5(C)C(=O)O[C@H]4C[C@@]5(C)O)CC[C@@]4(O3)[C@H]1[C@@H]2CC[C@]4(C)O`: the GI50 in the data set with A549, in the data set with HBL-100, with HeLa, with SW1573 [1], in the data set on T47D and with WiDr was over 10 µM in each case. In addition, the selectivity ratio at 48 h in [11], in [12], in data set [13] and in [14] was 2 to 10 in each case.
For `CC1=C(C)C(=O)O[C@@H]([C@]2(C)OC(O)[C@]34CC[C@H]5[C@@H]([C@H](O)C=C6C=CCC(=O)[C@@]65C)[C@@H]3CC[C@H]24)C1` (stereo partly drawn), the GI50 with A549, in the data set with HBL-100, in the data set with HeLa, with SW1573 [1], with T47D and in the data set with WiDr was over 10 µM each time. In addition, the selectivity ratio at 48 h in data set [11], in data set [12], in data set [13] and in data set [14] was 2 to 10 each time.
For the molecule `CC(=O)O[C@H]1C(=O)[C@@]2(C)[C@H]([C@H](OC(=O)c3ccccc3)[C@]3(O)C[C@H](OC(=O)[C@H](O)[C@@H](NC(=O)c4ccccc4)c4ccccc4)C(C)=C1C3(C)C)[C@]1(OC(C)=O)CO[C@@H]1C[C@@H]2O` [PACLITAXEL], the concentration for 50% growth inhibition (GI50) came out at 0.0015 µM in the data set on SW1573 [3], 0.196 µM in the data set on SW1573 [4], 0.0016 µM in the data set on SW1573 [6] and 0.0042 µM in the data set with SW1573 [7]. Moreover, the results for the RatioGI50 with SW1573 [5] and in the data set with SW1573 [8] were 128 and 2.6, respectively.
`CC[C@]1(O)C[C@@H]2CN(CCc3c([nH]c4ccccc34)[C@@](C(=O)OC)(c3cc4c(cc3OC)N(C)[C@H]3[C@@](O)(C(=O)OC)[C@H](OC(C)=O)[C@]5(CC)C=CCN6CC[C@]43[C@@H]65)C2)C1` [VINBLASTINE]: the GI50 with SW1573 [3] is 0.0009 µM; in the data set on SW1573 [4], 2.05 µM; in the data set with SW1573 [6], 0.0008 µM; in the data set on SW1573 [7] it was 0.001 µM. In addition, the RatioGI50 in the data set with SW1573 [5] amounted to 2388; with SW1573 [8], 1.3.
